This excerpt belongs to a sample that is enriched for hits.
Myeloid diff MLP: induction of myeloid progenitor differentiation, primary screen, cell-based, flow cytometry, MLPCN library | ER-HoxA9 myeloid progenitors, lysozyme-GFP differentiation | calls only at 10 µM | actives 1% (n = 360,000) | AID 624256, 2012;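 active = normalized GFP-positive differentiation at or above the plate's own cutoff, the solvent-only control mean plus 3 SD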;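 also: cells exposed to compound for four days before flow analysis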
ABCB6 inh 2: ABCB6 transporter inhibitors, primary screen, K562-ABCB6 cells, flow cytometry, MLPCN library; ATP-binding cassette sub-family B member 6 (Homo sapiens), Q9NP58; K562-ABCB6 porphyrin accumulation, 1 h; stronger effect = lower value; fluorescence ratio to DMSO, % at 10 µM; actives 0.19% (n = 360,000); AID 602162, 2011;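 active = fluorescence ratio to DMSO below 75%, the collection mean minus 3 SD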;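 also: signal is porphyrin accumulated inside mitochondria; 100% equals median channel fluorescence of DMSO control wells; lower ratio means ABCB6 inhibition with less porphyrin fluorescence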
Xi reactivation: activators of inactive X chromosome reactivation, primary screen, imaging, XiGFP fibroblasts, GFP high-content imaging, set 2; XiGFP mouse fibroblasts, % GFP-positive cells imaging, 3 d; cells co-treated with 5-aza-dC sensitizer; scaled so ellipticine positive control = 100%; activation, % at 7.58 µM; actives 0.055% (n = 360,000); AID 743238, 2013;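 active = mean normalized replicate activation at least 10% and every replicate at or above 10%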;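 also: 0% = median of on-plate neutral control wells and 100% = ellipticine 6 µM median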
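System: 68-5-11 XiGFP fibroblast line | Buffer or medium: DMEM containing 5-aza-dC | Compound: Single point | Times: Compounds 3 days, fix/stain 15 min at room temperature | Benchmarks: Positive control ellipticine, 6 µM final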
ABCB6 blocker 1: ABCB6 transporter inhibitors, confirmation, K562-ABCB6 cells, flow cytometry, cherry pick 1 | shares compounds with ABCB6 inh 2 | K562-ABCB6 porphyrin accumulation, 1 h; stronger effect = lower value | ratio response (% of DMSO), % at 10 µM | 700 tested, under 10 active | AID 602430, 2012;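 active = repeat-averaged ratio response below 75% of DMSO, the collection mean minus 3 SD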;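 also: median porphyrin fluorescence at 575 nm with 488 nm excitation from mitochondria; lower ratio means less porphyrin signal so ABCB6 inhibition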
Active calls of the source: *.

For C/C(N)=C(/C#N)C(=O)COC(=O)C1CCN(S(=O)(=O)c2cccs2)CC1 the results were Myeloid diff MLP inactive, ABCB6 inh 2 104, Xi reactivation 0 and ABCB6 blocker 1 101.
COc1cccc(N2CCc3c(C)nc4ccc(Cl)cc4c32)c1 was read as Myeloid diff MLP inconclusive, ABCB6 inh 2 100 and Xi reactivation 1.
COc1ccc(C(=O)Nc2ncc3c(n2)CC(C)CC3=O)cc1 (stereo not given) was read as Myeloid diff MLP inactive, ABCB6 inh 2 97 and Xi reactivation 0.
CO[C@@H](CN(C)C(=O)C1CCOCC1)[C@H](C)CN(C(=O)Nc1ccc(F)cc1)[C@H](C)CO was read as Xi reactivation 0.
`CO[C@H](CN(C)Cc1cc(F)ccc1F)[C@H](C)CN([C@H](C)CO)S(=O)(=O)c1ccc(C)cc1` gave Xi reactivation 0.
Screening Cn1c(CN2CCN(C(=O)c3ccccc3)CC2)nc2cc([N+](=O)[O-])ccc21 returned Myeloid diff MLP inactive, ABCB6 inh 2 70*, Xi reactivation 0 and ABCB6 blocker 1 95.
For CCn1cc(C(=O)NCC(OC)OC)c(=O)c2cc(S(=O)(=O)N3CCCC3)ccc21 the results were Myeloid diff MLP inactive, ABCB6 inh 2 96 and Xi reactivation 0.
`COCc1cc(C)nc(SCC(=O)Nc2ccccc2N2CCOCC2)c1C#N` gave Myeloid diff MLP inactive, ABCB6 inh 2 96 and Xi reactivation 0.
CCOC(=O)C(C)NC(=O)CCc1nnc2ccc(N3CCC(C)CC3)nn12 (stereo not given) was read as Myeloid diff MLP inactive, ABCB6 inh 2 72*, Xi reactivation 0 and ABCB6 blocker 1 99.
Screening CCC(C)NCCCOc1ccc(C)cc1OC (stereo not given) returned Myeloid diff MLP inactive, ABCB6 inh 2 93 and Xi reactivation 0.
For O=C(O)C(Cc1ccccc1)NS(=O)(=O)c1ccc2c(c1)OCCO2 (stereo not given) the results were Myeloid diff MLP inactive, ABCB6 inh 2 68* and ABCB6 blocker 1 96.
Screening Cc1cc2oc(=O)cc(-c3cc4ccccc4o3)c2cc1O returned Myeloid diff MLP inactive, ABCB6 inh 2 105 and Xi reactivation 0.
Screening CCC(C)NC(=O)CCc1nnc2ccc(N3CCC(C)CC3)nn12 (stereo not given) returned Myeloid diff MLP inactive, ABCB6 inh 2 61*, Xi reactivation 0 and ABCB6 blocker 1 99.
For Cc1nc2ccccc2n1CCCOc1ccccc1 the results were Myeloid diff MLP inactive and ABCB6 inh 2 95.
For CC(Sc1nc2ccccc2c(=O)n1C)C(=O)N(C)C1CCCCC1 (stereo not given) the results were Myeloid diff MLP inactive, ABCB6 inh 2 74*, Xi reactivation 0 and ABCB6 blocker 1 100.
Screening Cn1c(SCC(=O)Nc2nccs2)nnc1C1CC1 returned Myeloid diff MLP inactive, ABCB6 inh 2 96 and Xi reactivation 0.
`COc1ccc(S(=O)(=O)N(C)C[C@H]2Oc3c(NC(=O)Nc4ccc(C(F)(F)F)cc4)cccc3C(=O)N([C@H](C)CO)C[C@H]2C)cc1` gave Xi reactivation -1.
`O=C(/C=C/[C@H]1O[C@@H](n2ccc(=O)[nH]c2=O)[C@H](O)[C@@H]1O)NCc1cccs1` gave Myeloid diff MLP inactive, ABCB6 inh 2 95 and Xi reactivation 0.
Cc1nc2ccccc2c2ncccc12 was read as Myeloid diff MLP inactive, ABCB6 inh 2 97 and Xi reactivation 0.
O=C(Nc1ccc(Nc2ccccc2)cc1)Nc1ccccc1Cl was read as Myeloid diff MLP inactive, ABCB6 inh 2 10*, Xi reactivation 0 and ABCB6 blocker 1 100.
For CN(C)S(=O)(=O)c1cccc(NC(=O)COC(=O)c2ccc3ccccc3n2)c1 the results were Myeloid diff MLP inactive, ABCB6 inh 2 98 and Xi reactivation 0.
Screening CO[C@H]1CN(C)C(=O)c2ccc(NS(=O)(=O)c3ccc(C)cc3)cc2OC[C@H](C)NC[C@@H]1C returned Xi reactivation 0.
N#Cc1c(N2CCN(C(=O)c3ccccc3)CC2)nc(-c2ccccc2)c2c1CCCC2 was read as Myeloid diff MLP inactive and ABCB6 inh 2 96.
Screening Cc1ccc(S(=O)(=O)Nc2cccc3c2O[C@@H](CN(C)Cc2ccc(C(=O)O)cc2)[C@H](C)CN([C@H](C)CO)C3=O)cc1 returned Xi reactivation 0.
For COc1cc2c(C(=O)NCCN(C)C)cn(CC(C)C)c(=O)c2cc1OC the results were Myeloid diff MLP inactive, ABCB6 inh 2 69*, Xi reactivation 0 and ABCB6 blocker 1 101.
`Cc1noc(C)c1NC(=O)N(C)C[C@H]1Oc2ccc(NC(=O)CCCCCC(=O)Nc3ccccc3N)cc2C(=O)N([C@@H](C)CO)C[C@@H]1C` gave Xi reactivation 0.
O=C(Nc1ccc(Br)cc1)c1cccnc1N1CCCCC1 was read as Myeloid diff MLP inactive, ABCB6 inh 2 73* and ABCB6 blocker 1 100.
`COc1cccc(-c2csc(N3CCN(CC(=O)NNC(=O)c4ccc(Br)cc4)CC3)n2)c1` gave Myeloid diff MLP inactive and ABCB6 inh 2 103.
For Cc1noc(C)c1S(=O)(=O)Nc1ccc2c(c1)C(=O)N([C@@H](C)CO)C[C@@H](C)[C@H](CN(C)CC1CC1)O2 the results were Xi reactivation 0.
For O=C(O)C[C@H]1C=C[C@@H](NC(=O)CCN2CCCCC2)[C@H](CO)O1 the results were Xi reactivation 0.
For COc1cc2c(c(OC)c1OC)-c1c(cc(OC)c(OC)c1OC)C[C@H](C)[C@H](C)C2 the results were Myeloid diff MLP inactive, ABCB6 inh 2 74*, Xi reactivation 0 and ABCB6 blocker 1 99.
Screening Cc1nn(C(C)(C)C)c(OC(=O)c2cccs2)c1S(=O)(=O)c1ccccc1 returned Myeloid diff MLP inactive, ABCB6 inh 2 74* and ABCB6 blocker 1 101.
Screening O=C(Nc1ccccc1)N[C@H]1CC[C@H](CCn2cc(-c3ccccc3F)nn2)O[C@@H]1CO returned Xi reactivation 0.
COc1ccc(C2Nc3ccccc3NC3=C2C(=O)CC(C)(C)C3)cc1OC (stereo not given) was read as Myeloid diff MLP inactive, ABCB6 inh 2 99 and Xi reactivation 0.
Screening COc1ccc(N=C2SCC(=O)N2CCc2ccc(OC)c(OC)c2)cc1 returned Myeloid diff MLP inactive, ABCB6 inh 2 100 and Xi reactivation 0.

Bioassay records as filed in PubChem.
